{"data": "Experimental data collected from several papers", "Htr1d": "5-hydroxytryptamine receptor 1D (Htr1d, Rattus norvegicus, UniProt P28565)", "MMP8": "Neutrophil collagenase (MMP8, Homo sapiens, UniProt P22894)", "note": "Compare with care: the assays were run in different laboratories."}
{"SMILES": "CC(C)=CCC[C@]1(C)C=Cc2c(O)c3c(c(CC=C(C)C)c2O1)O[C@]12C(=C[C@@H]4C[C@H]1C(C)(C)O[C@@]2(C/C=C(/C)C(=O)O)C4=O)C3=O", "target": "N-lysine methyltransferase KMT5A (KMT5A, Homo sapiens, UniProt Q9NQR1)", "assay": "cell-free assay", "setting": "10 µM", "inhibition": "18%"}
{"SMILES": "O=C(O)Cc1ccccc1Nc1c(Cl)cccc1Cl", "target": "Histone acetyltransferase p300 (EP300, Homo sapiens, UniProt Q09472)", "assay": "enzyme activity, inhibitor, mobility shift", "setting": "1.25 mM", "inhibition": "> 50%"}
{"SMILES": "c1ccc(C(NCCNC(c2ccccc2)c2ccccc2)c2ccccc2)cc1", "target": "Carbonic anhydrase 2 (CA2, Homo sapiens, UniProt P00918)", "assay": "enzyme activity, inhibitor", "setting": "10 µM", "inhibition": "-7%"}
{"SMILES": "O=C(Nc1cccnn1)N1CCN([C@@H]2CCOc3cc(C(F)(F)F)ccc32)CC1", "target": "Htr1d", "assay": "cell-free assay", "setting": "20 µM", "inhibition": "4%"}
{"SMILES": "Cc1ncc(C)n2nc(/C=C/c3nc(N4CCCC4)cc(N4CCOCC4)n3)nc12", "target": "Htr1d", "assay": "ligand displacement", "setting": "10 µM", "inhibition": "-1%"}
{"SMILES": "Cn1cc(-c2cccc(N3CCc4c(sc5c4CC(C)(C)C5)C3=O)c2CO)cc(Nc2ccncn2)c1=O", "target": "Dual specificity mitogen-activated protein kinase kinase 6 (MAP2K6, Homo sapiens, UniProt P52564)", "assay": "enzyme activity, inhibitor", "setting": "1 µM", "inhibition": "11%"}
{"SMILES": "C#Cc1n[nH]c2c(-c3cn([C@@H](C)c4ccccn4)c(=O)[nH]c3=O)cc(F)cc12", "target": "cAMP-dependent protein kinase catalytic subunit alpha (PRKACA, Homo sapiens, UniProt P17612)", "assay": "enzyme activity, inhibitor", "setting": "0.1 µM", "inhibition": "5.1%"}
{"SMILES": "Cn1cc(-c2cc(F)cc(N3CCn4c(cc5c4CCCC5)C3=O)c2CO)cc(Nc2ccc(N3CCN(C4COC4)CC3)cn2)c1=O", "target": "G protein-coupled receptor kinase 3 (GRK3, Homo sapiens, UniProt P35626)", "assay": "enzyme activity, inhibitor", "setting": "0.1 µM", "inhibition": "0%"}
{"SMILES": "CN(C)C(=O)COC(=O)Cc1ccc(OC(=O)c2ccc(NC(=N)N)cc2)cc1", "target": "MMP8", "assay": "enzyme activity, inhibitor", "setting": "10 µM", "inhibition": "33%"}
{"SMILES": "CCN(CC)CCCC[C@H](NC(=O)[C@H](CC(C)C)NC(=O)[C@H](C)NC(=O)[C@H](Cc1ccccc1)NC(=O)c1ccc(C(C)(C)C)cc1)C(=O)N[C@@H](CO)C(=O)OC", "target": "Cholecystokinin receptor type A (CCKAR, Homo sapiens, UniProt P32238)", "assay": "ligand displacement, radioligand", "setting": "10 µM", "inhibition": "33%"}
{"SMILES": "NC(CO)C(=O)N/N=C/c1ccc(O)c(O)c1 (stereo not shown)", "target": "Genome polyprotein, protease (Coxsackievirus B3, UniProt P03313)", "assay": "enzyme activity, inhibitor, FRET", "setting": "50 µM", "inhibition": "55.9%"}
{"SMILES": "COc1ccc(S(=O)(=O)N(CC(=O)NO)CC(C)C)cc1", "target": "MMP8", "assay": "enzyme activity, inhibitor", "setting": "1 µM", "inhibition": "91%"}
{"SMILES": "CN(CCN1CCC(OC(=O)Nc2ccccc2-c2ccccc2)CC1)C(=O)c1ccc(CN2CCC(C(N)=O)CC2)cc1", "target": "cGMP-dependent 3',5'-cyclic phosphodiesterase (PDE2A, Homo sapiens, UniProt O00408)", "assay": "enzyme activity, inhibitor", "setting": "1 µM", "inhibition": "1%"}
